Source: PubChem BioAssay
Sampled rows, rich in hits. Any-hit rate of the full collection: about 4.6%.
Rtt109 Vps75 = C. albicans Rtt109 histone acetyltransferase inhibition. Q5AAJ8. purified Rtt109/Vps75, ThioGlo CoA-SH fluorescence, 4 h. inhibition, % at 34.9 µM. actives 0.16% (n = 330,000). AID 540336;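 active means inhibition of at least 50% in every replicate; inconclusive means best replicate reaches 50% inhibition but some replicates fall short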
FAS-TE inh = blocks the thioesterase domain of human fatty acid synthase | P49327 | inhibition, % at 15 µM | recombinant FAS-TE, OMFH fluorogenic substrate, fluorescence endpoint | actives 0.67% (n = 360,000);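 active means compounds whose normalised, plate-corrected inhibition of enzyme fluorescence in the single-dose primary screen is 50% or more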
ALR inh = blocks human ALR sulfhydryl oxidase activity. inhibition, % (test concentration not listed). purified ALR, DTT oxidation, H2O2 HRP-luminol luminescence. actives 3.8% (n = 290,000). AID 485317. P55789;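 active means mean replicate inhibition above about 79%, with every replicate also reaching it, limit read from the data; inconclusive means only one of the two criteria met; inactive means mean below limit and not every replicate reaching it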
Target sequence (P55789 whole entry, looked up): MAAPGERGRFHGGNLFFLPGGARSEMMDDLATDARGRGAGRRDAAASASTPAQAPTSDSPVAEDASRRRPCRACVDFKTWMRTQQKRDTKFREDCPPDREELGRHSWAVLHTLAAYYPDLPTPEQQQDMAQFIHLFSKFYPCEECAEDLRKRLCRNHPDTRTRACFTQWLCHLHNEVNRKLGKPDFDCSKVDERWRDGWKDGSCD
UCH37 DUB inh = inhibitors of human deubiquitinating enzyme UCH37; Q9Y5K5; purified proteasome/UCH37, Ub-AMC cleavage fluorescence; inhibition, % (concentration not given with the values); actives 0.33% (n = 330,000); AID 588478;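 active means mean inhibition over replicate wells above about 20%, limit read from the data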
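Test system – human UCH37 enzyme supplied as purified proteasome complex · Incubation – 30 min preincubation with enzyme, 25 min cleavage at room temperature · Detection – AMC fluorescence from Ub-AMC cleavage, excitation 355 nm, emission 460 nm · Benchmarks – no-proteasome wells (full inhibition) and compound-free wells (no inhibition)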
PfM18AAP inh = PfM18AAP enzyme inhibition; actives 1.2% (n = 290,000); recombinant PfM18AAP, H-Glu-NHMec fluorogenic cleavage; AID 1822; inhibition, % at 7.35 µM;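 active means inhibition above the campaign mean inhibition over all tested compounds plus 3 SD, cut at about 28% in these data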
HDAC3 inh = inhibitors of human histone deacetylase 3. inhibition, % at 8.3 µM. actives 0.15% (n = 320,000). O15379. recombinant HDAC3, fluorogenic peptide/trypsin coupled, fluorescence; in the data active means inhibition above about 26%, passing the limit was not always enough; inconclusive means no clear call, values can overlap the other calls
Target sequence (O15379 whole entry, looked up): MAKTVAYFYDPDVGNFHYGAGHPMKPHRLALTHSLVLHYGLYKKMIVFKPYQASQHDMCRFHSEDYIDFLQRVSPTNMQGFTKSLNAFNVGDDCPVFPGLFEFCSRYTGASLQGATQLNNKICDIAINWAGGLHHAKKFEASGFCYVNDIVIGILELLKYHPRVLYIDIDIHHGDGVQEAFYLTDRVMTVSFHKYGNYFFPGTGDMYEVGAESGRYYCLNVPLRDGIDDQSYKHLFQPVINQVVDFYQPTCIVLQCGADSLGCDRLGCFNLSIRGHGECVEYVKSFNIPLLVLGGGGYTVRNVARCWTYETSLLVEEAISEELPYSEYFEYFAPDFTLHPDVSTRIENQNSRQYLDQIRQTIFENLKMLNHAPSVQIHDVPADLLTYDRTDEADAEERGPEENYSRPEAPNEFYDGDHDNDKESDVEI
Hits are given with their value; n = inactive; u = inconclusive; x = no result shown.

SMILES	Rtt109 Vps75	FAS-TE inh	ALR inh	UCH37 DUB inh	PfM18AAP inh	HDAC3 inh
COc1ccc(C=NNC(=O)c2cc[n+]([O-])cc2)cc1OC	x	x	x	n	x	x
COc1cccc(/C=N/NC(=O)CNC(=O)c2cccnc2)c1O	n	n	92	x	n	n
Cc1ccc2nc(SCC(=O)N3N=C(c4cccs4)CC3c3ccc(F)cc3)nc(=O)n2c1 (centres undefined)	x	n	x	x	x	x
O=C(Oc1ccc(C=NNC(=O)c2ccco2)cc1)c1ccccc1	x	x	x	n	x	x
Nc1nc(-c2ccc3ccccc3c2)cs1	n	n	98	n	n	n
CCOc1ccccc1N1C(=O)CC(Nc2ccc(N3CCOCC3)cc2)C1=O (centres undefined)	n	n	98.3	n	n	n
CCOc1cc(/C=C(\C#N)C(=O)Nc2ccccn2)ccc1O	n	n	n	n	n	n
Cc1ccc(NC(=O)CSCC(=O)N(C)CC(=O)Nc2cccc(F)c2)cc1	n	n	98.8	n	x	n
Cc1ccc(-n2ncc3c2CCCC3NC(=O)c2ocnc2C)cc1C (centres undefined)	n	n	n	n	n	n
Nn1cnnc1NN=Cc1ccc(Cl)cc1Cl	x	x	x	n	x	x
Cc1cccc(/C=N/NC(=O)c2c(-c3ccccc3)noc2C)c1O	n	n	n	x	29	n
COc1cc(C=NNC(=O)C(=O)NCc2ccco2)cc(Cl)c1O	x	x	x	n	x	x
N#CC(=NNc1ccc(F)cc1)C(=N)N1CCCCCC1	x	x	x	n	x	x
O=C(COc1ccc(C=NNS(=O)(=O)c2ccccc2)cc1)NCCc1ccccc1	x	x	x	n	x	x
O=C(c1cccc(Cl)c1)C1CCCN(Cc2ccc(N3CCNC3=O)cc2)C1 (centres undefined)	n	n	96	n	n	n
Cc1cc(=O)[nH]c(N/N=C/C2=C(N3CCOCC3)C(=C\c3ccc(Cl)cc3)/CC2)n1	n	n	98	x	n	n
CC(CCc1ccccc1)NC(=O)CN1CCN(c2ccc(O)cc2)CC1 (centres undefined)	n	n	99.9	n	n	n
O=C(NC(=S)Nc1cccc(O)c1)c1cncc(Br)c1	n	n	n	n	x	n
O=C(O)CCc1ccc(-c2cccs2)n1CC1CCCO1 (centres undefined)	n	n	99	n	n	n
O=C(Oc1ccc(=O)n(-c2ccccc2)n1)c1cccc(Cl)c1	n	n	n	n	n	44
COc1ccc(C(=O)NN=C(C)c2cccc(NC(=O)C(F)(F)F)c2)cc1	x	x	x	n	x	x
CN(C)C=Nc1nc2nccc(-c3cccc(Cl)c3)n2n1	x	x	x	n	x	x
COc1cc2c(ccc3cc(OC)c(OC)c(O)c32)cc1O	n	n	99	n	x	n
CCOC(=O)c1ccc(N=C2C(=S)N(c3ccc(C(=O)OCC)cc3)C(=N)N2N=Cc2ccccc2)cc1	x	x	x	n	x	x
Cc1sc2nc(CSC(C)C(=O)Nc3cc(S(C)(=O)=O)ccc3Cl)[nH]c(=O)c2c1C (centres undefined)	n	n	98	n	x	n
SMILES	Rtt109 Vps75	FAS-TE inh	ALR inh	UCH37 DUB inh	PfM18AAP inh	HDAC3 inh
Cc1csc(=NN=Cc2ccc(O)cc2)n1Cc1ccco1	x	x	x	n	x	x
Cc1ccc(C=Nn2c(C)nc3ccccc3c2=O)s1	x	x	x	n	x	x
Cc1ccc(-c2nc(CSCC(=O)N3CCN(C(=O)c4ccco4)CC3)c(C)o2)cc1	n	n	99	n	n	n
Nc1cccc(Nc2ncnc3ccccc23)c1	n	n	99	n	n	n
COc1ccc(NC(=O)CSc2nnc(-c3cccnc3)o2)c(OC)c1	n	n	98	n	x	n
CN(C)C1(CN=Cc2cc(Cl)cc([N+](=O)[O-])c2O)CCCCC1	n	n	n	n	29.7	n
COc1cc(C(=O)O[C@H]2CC(C)=CCC[C@]3(C)O[C@@H]3C(O)C2C(C)C)cc(OC)c1OC (some centres undefined)	x	x	x	n	x	x
CCOc1ccc(Oc2c(C=NNC(=O)C3CC3)c(C)nn2-c2ccccc2)cc1	x	x	x	n	x	x
Nc1nonc1-n1nnc(C(=O)NN=Cc2ccccc2Cl)c1COc1ccc(F)cc1	x	x	x	n	x	x
COc1cc([N+](=O)[O-])ccc1NC(=S)NNC(=O)c1ccc2c(c1)OCO2	n	n	97.6	n	n	n
Cc1cc(=O)[nH]c(NN=Cc2c(F)c(F)c(F)c(F)c2F)n1	x	x	x	n	x	x
Cc1ccc(-c2nc3c(c(=O)[nH]c(=O)n3CC(C)C)n2CC(C)C)cc1[N+](=O)[O-]	n	n	x	n	n	n
COc1ccc(C=NNC(=O)c2[nH]nc3c2CCc2ccccc2-3)cc1OC	x	x	x	n	x	x
C=CCNC(=S)NNC(=O)c1ccc(Br)cc1	n	n	n	x	n	n
COc1cc(/C=C2\N=C(C)OC2=O)cc(OC)c1OC	n	n	n	n	n	36.1
COC(=O)c1cn(CCOc2ccccc2OC)c2ccccc12	n	n	n	22	n	n
O=C(NCc1cccnc1)c1cc([N+](=O)[O-])ccc1N1CCOCC1	n	n	n	n	n	n
CCOc1cccc(/C=N/NC(=O)CC2C(=O)NN=C2C)c1O (centres undefined)	n	n	98.2	x	n	n
CN(C)c1ccc(/C=N/NC(=O)Cn2nnc3ccccc32)cc1	n	n	99	x	n	n
COC(=O)c1ccccc1NC(=S)NC(=O)c1ccc(C)cc1	n	n	n	n	n	n
Cc1nn(-c2ccccc2)c(Cl)c1/C=N/Nc1ccc(Cl)c(C(=O)O)c1	n	n	96	x	n	n
COc1ccc(-c2csc(Nc3ccc(S(=O)(=O)Nc4cc(C)on4)cc3)n2)cc1C	n	n	99	n	n	n
Oc1ccccc1C(=S)N1CCN(c2cccc(Cl)c2)CC1	n	n	n	n	29.6	n
CC1=NN(C(N)=S)C(=O)C1N=Nc1ccccc1C (centres undefined)	n	n	n	n	n	n
CC(=NNC(=O)c1ccc(Cl)cc1)c1cccs1	x	x	x	n	x	x
SMILES	Rtt109 Vps75	FAS-TE inh	ALR inh	UCH37 DUB inh	PfM18AAP inh	HDAC3 inh
S=C(NCCCN1CCOCC1)N1CCN(c2ccccc2)CC1	n	n	97.6	n	n	n
CC(C)(C)OC(=O)N[C@@H](Cc1ccccc1)c1nnc(S(=O)(=O)Cc2cccc(F)c2)o1	x	x	n	n	n	69
Cc1cc(C(F)(F)F)cc(NNC(=O)NC(=O)c2ccccc2Cl)n1	x	n	n	n	31	n
CC(C)COc1ccc(C(=O)N/C(=C\c2cccc([N+](=O)[O-])c2)C(=O)OC(C)C)cc1	n	n	x	n	n	n
Cc1cc(C)c2nc(N3C(=O)C(O)=C(C(=O)c4ccco4)C3c3ccc(O)cc3)sc2c1 (centres undefined)	n	n	99	n	x	n
Cc1ccccc1OCC(=O)NN=Cc1cn(Cc2ccccc2)c2ccccc12	x	x	x	n	x	x
Cc1nn(-c2ccccc2)c(Cl)c1C=NNC(=O)c1ccccc1F	x	x	x	n	x	x
Cc1ccc(CNC(=O)c2ccc(N3CCC4(CC3)CC(c3cccc(Br)c3)=NO4)c(NC(=O)c3ccco3)c2)cc1	n	n	x	n	x	n
O=C(CCO)c1ccc(O)cc1	n	n	n	n	56	n
O=C(CN1CCN(c2ccccc2)CC1)N1CCN(c2ccccc2)CC1	n	n	99	n	n	n
CN1CCc2nc3sc(C(=O)C45CC6CC(CC(C6)C4)C5)c(N)c3cc2C1	n	n	n	n	n	n
Nc1ccc2nc(-c3cccs3)[nH]c2c1	n	n	99	n	n	n
CC(=O)Nc1ccc(NC(=O)CSc2nnnn2-c2ccc(F)cc2)cc1	n	n	98	n	n	n
CC1CC(C)CN(C(=O)CSc2nnc(N)s2)C1 (centres undefined)	n	n	95.2	n	n	n
COC(=O)NN=C1CC(=NNC(=O)OC)c2ccccc21	x	x	x	n	x	x
Cn1nc(C(F)(F)F)c(C=NOC(=O)c2ccccc2)c1Sc1ccc(Cl)cc1	x	x	x	n	x	x
Cc1ccccc1OCC(=O)Nc1ccc(S(=O)(=O)Nc2ccccn2)cc1	n	n	99	n	n	n
